Source: PubChem
KCNQ1 act: human KCNQ1 channel potentiation or activation. B-score at 10 µM. P51787. CHO-K1 KCNQ1, thallium flux FluxOR fluorescence; active compounds read high. actives 0.35% (n = 310,000);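 active = fluorescence ratio B-score, a plate-corrected score, at least three library SD, with initial intensity B-score within 5 SD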
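Material: CHO-K1 cells stably expressing KCNQ1. Medium: assay buffer for compound exposure, DMSO matched across wells. Reagent: K+/Tl+ depolarizing stimulus. Compound dosing: single-concentration screen. Times: 37 °C overnight plating, 90-min dark dye load, 20-min compound pretreatment. Technique: FluxOR Tl+ flux fluorescence.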
hERG rescue: shields human hERG channel from block by proarrhythmic agents; actives 0.51% (n = 310,000); Q12809; CHO-hERG, FluxOR thallium flux, dofetilide IC70 present; activation (rescue from dofetilide block), less the hit threshold, % at 10 µM;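 active = activation above the mean of controls blocked by dofetilide plus 5 SD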;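 also: thallium influx through hERG after potassium depolarization seen as dye fluorescence rise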
PHOSPHO1 block: blocks human PHOSPHO1 phosphatase activity | Q8TCT1 | recombinant PHOSPHO1, absorbance phosphatase assay | inhibition, % at 13.3 µM | actives 1.1% (n = 290,000) | AID 1565; in the data active = inhibition above about 60%
Target sequence (Q8TCT1 whole entry, looked up): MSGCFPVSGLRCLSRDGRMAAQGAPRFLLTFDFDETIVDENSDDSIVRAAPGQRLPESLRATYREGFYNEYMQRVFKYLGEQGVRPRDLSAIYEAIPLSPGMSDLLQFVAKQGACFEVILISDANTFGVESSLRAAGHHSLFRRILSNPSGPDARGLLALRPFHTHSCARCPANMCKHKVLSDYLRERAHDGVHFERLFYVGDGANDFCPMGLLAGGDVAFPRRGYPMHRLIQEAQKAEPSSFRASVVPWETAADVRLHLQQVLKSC
KCNK9 inh: blocks the human KCNK9 two-pore domain potassium channel; actives 1.2% (n = 310,000); Q9NPC2; HEK293 KCNK9, FluxOR thallium flux fluorescence; active compounds read low; B-score at 10 µM; AID 488922;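 active = ratio B-score over 3 SD below the library mean, with starting fluorescence within 5 SD of its mean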;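 also: negative B-score means less thallium flux so channel inhibition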
Target sequence (Q9NPC2 whole entry, looked up, the tested form may be a part): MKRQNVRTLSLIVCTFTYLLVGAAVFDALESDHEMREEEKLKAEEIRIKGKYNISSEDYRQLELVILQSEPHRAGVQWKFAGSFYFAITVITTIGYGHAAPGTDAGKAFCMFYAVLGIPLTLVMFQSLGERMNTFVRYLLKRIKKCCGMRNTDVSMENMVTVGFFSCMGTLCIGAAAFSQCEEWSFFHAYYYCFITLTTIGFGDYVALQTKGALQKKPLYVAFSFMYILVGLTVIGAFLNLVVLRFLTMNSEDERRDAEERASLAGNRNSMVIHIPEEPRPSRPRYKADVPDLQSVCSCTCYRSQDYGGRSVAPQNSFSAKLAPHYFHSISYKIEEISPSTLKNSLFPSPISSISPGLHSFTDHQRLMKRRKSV
KCNK3 block: human KCNK3 channel inhibition, primary screen; actives 0.84% (n = 340,000); O14649; B-score at 10 µM; CHO-KCNK3 thallium flux, FluxOR fluorescence; active compounds read low;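 active = B-score under library mean minus 4 SD, starting fluorescence ratio at most library mean plus 5 SD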;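 also: more negative B-score means stronger inhibition of thallium flux through KCNK3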
KCNQ1 inh: blocks the human KCNQ1 potassium channel; P51787; CHO-K1 KCNQ1, FluxOR thallium flux fluorescence; active compounds read high; B-score at 10 µM; actives 1.3% (n = 310,000);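 active = compounds whose thallium flux B-score, printed positive for inhibition, exceeds three library SD while starting fluorescence stays within three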;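 also: channel opened by potassium depolarization with thallium stimulus after 20 min compound exposure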
Large screens that a line does not name were inactive. Rows were chosen to be rich in hits. Some 4% of all compounds tested hit in one or more screens of this group.

O=S(=O)(CC(O)COc1ccc(Br)cc1)c1ccccc1 (centres undefined)	none
COc1ccc2cc(S(=O)(=O)N3CCCC3)ccc2c1	none
Cn1c2ccccc2c(=O)c2ccc(C#Cc3ccc(N)cc3)cc21	KCNK9 inh -7.34
CN(c1ccccc1)S(=O)(=O)c1cccc(NC(=O)COc2cccc([N+](=O)[O-])c2)c1	KCNK3 block -9.88 (no result: KCNQ1 act, hERG rescue, PHOSPHO1 block, KCNK9 inh, KCNQ1 inh)
O=[N+]([O-])/C(C(Cl)=C(Cl)Cl)=C(\Nc1ccc(F)cc1)n1cncn1	PHOSPHO1 block 93 (no result: KCNK3 block)
CCN(c1ccccc1)S(=O)(=O)c1cccc(C(=O)Nc2ccc(C)cn2)c1	none
Cc1nc(N2CCN(C(c3ccccc3)c3ccccc3)CC2)nc2c1C(=O)CCC2	none (no result: KCNQ1 act, hERG rescue, KCNK9 inh, KCNK3 block, KCNQ1 inh)
O=C(CCC(=O)N1CCOc2ccccc21)NCCCN1CCCCC1	none
CCOc1cc(C)nc(N2CCN(C3CCCCC3)CC2)n1	none
O=C(CSc1nnc(C2CCCCC2)n1Cc1ccccc1)NCc1ccco1	PHOSPHO1 block 76
CC(C)(C)NC(=O)NC(=O)COc1ccccn1	none
COc1cc(OC)c(NC(=O)c2cc3ccccc3cc2O)cc1Cl	KCNK3 block -9.2 (no result: KCNQ1 act, hERG rescue, PHOSPHO1 block, KCNK9 inh, KCNQ1 inh)
Oc1ccc2ccccc2c1-c1sc(Nc2ccccc2)n[n+]1-c1ccc(F)cc1	KCNQ1 inh 9
CC(=O)/C(=N\Nc1ccc(C)cc1)N1CCOCC1	PHOSPHO1 block 65
O=C(OCC(=O)c1ccc[nH]1)c1ccc2ccccc2n1	none
Cc1ccc(OCc2nnc(SCC(=O)N3c4ccccc4Sc4ccc(Cl)cc43)o2)cc1	none
COc1ccc(C(=O)Nn2c(SCC(=O)c3ccc(Cl)cc3)nc3ccccc3c2=O)cc1	KCNK9 inh -7.1
Cn1c(SCC(=O)Nc2cc(=O)n(C)c(=O)n2C)nnc1C12CC3CC(CC(C3)C1)C2	PHOSPHO1 block 61 (no result: KCNQ1 act, hERG rescue, KCNK9 inh, KCNK3 block, KCNQ1 inh)
N#C/C(=N\Nc1ccccc1F)c1nc(-c2ccccc2)cs1	hERG rescue 18
COc1ccc(NC(=O)CN2CCN(C3c4ccccc4-c4ccccc43)CC2)cc1	KCNQ1 act 8
Cc1ccc(C)c(OCC(=O)Nc2cc(C(=O)O)cc(C(=O)O)c2)c1	none
Cc1ccc2nc(/C(C#N)=C\c3ccc(N4CCOCC4)o3)[nH]c2c1	KCNQ1 inh 6
Cc1n[nH]c(C)c1CCN(C)Cc1cn(C)nc1-c1ccccc1F	none
N#C/C(=N\Nc1ccccc1[N+](=O)[O-])C(=N)N1CCCCC1	none
NC(=O)C[n+]1cccc(CNC(=O)c2ccc(OC(F)F)cc2)c1	hERG rescue 4.6
CNC(=S)Nc1sc2c(c1C(=O)OC)CCC2	KCNQ1 act 16, hERG rescue 11
Cc1ccccc1OCCOC(=O)c1c(-c2ccccc2)noc1C	none
O=C(O)CCCCCN1C(=O)/C(=C/c2cn(-c3ccccc3)nc2-c2cccs2)SC1=S	none (no result: KCNQ1 act, hERG rescue, PHOSPHO1 block, KCNK9 inh, KCNQ1 inh)
N#CC1=C2SCN(Cc3ccco3)CN2C(=O)CC1c1cccc2ccccc12 (centres undefined)	none
O=C(CSc1nc2ccccc2n1Cc1ccccc1)N/N=C/c1ccccc1C(=O)O	none
Cc1ccc(NC(=Nc2ccc(Br)cc2)N2CCOCC2)cc1C	KCNQ1 inh 6
COc1cccc(OC)c1C(=O)NC(=S)N1CCN(c2ccc(C(F)(F)F)cc2[N+](=O)[O-])CC1	hERG rescue 11
Cc1ccc(-c2cc(-c3ccc(Cl)cc3)c(C#N)c(N)n2)o1	PHOSPHO1 block 72
CCOc1ccc(OCCNC(=O)c2oc3ccccc3c2COC)cc1	none (no result: KCNQ1 act, hERG rescue, PHOSPHO1 block, KCNK9 inh, KCNQ1 inh)
CCCN=C1N(C)C[C@@H]2[C@@H]3C(=O)N(Cc4ccccc4)C(=O)[C@@H]3[C@](CC)(C(=O)OC)N12	none (no result: KCNQ1 act, hERG rescue, PHOSPHO1 block, KCNK9 inh, KCNQ1 inh)
CNc1ccc(/C=C/C(=O)c2ccc3c(c2)OCCO3)cc1[N+](=O)[O-]	KCNQ1 inh 10
Cc1ccc(SCc2cc(=O)[nH]c(Nc3nc(C)c4ccc(C)cc4n3)n2)cc1	none
CN(Cc1ccccc1)C(=S)NC(=O)c1cccs1	KCNQ1 act 39
CCOc1ccccc1NC(=O)CN1C(=O)C(C)SC(C)C1=O (centres undefined)	none
O=C(Nc1ccncc1)c1cc(S(=O)(=O)N2CCN(c3ccccc3)CC2)ccc1Cl	none (no result: PHOSPHO1 block)
CC(=O)c1cc(C#N)c(SCc2ccncc2)nc1C	PHOSPHO1 block 69.4
COc1ccc(-c2noc(CCc3ccccc3)n2)cc1	none
Cc1cccc(NC(=O)c2cccc(NS(=O)(=O)c3ccc(Cl)cc3)c2)c1	KCNQ1 inh 10
CCOC(=O)CNC(=S)N(CCCN1CCCC1)Cc1cccs1	none
Cn1cnnc1SCc1ccccc1	none
O=C(O)C1Nc2c(C(=O)N3CCOCC3)cccc2C2C=CCC12 (centres undefined)	PHOSPHO1 block 63
Cc1cnnn1-c1ccc(C(=O)CCl)cc1	KCNQ1 inh 6
O=C1c2ccccc2NC(c2ccco2)N1O (centres undefined)	none
CCCC(=O)NC(=S)Nc1cccc2c(O)cccc12	none
S=c1[nH]nc(-c2cc(-c3ccco3)[nH]n2)n1-c1cccc2ccccc12	PHOSPHO1 block 94
Cn1c(SCC(=O)NCCN2C(=O)CSC2=O)nnc1-c1ccccc1	none
O=C(c1ccc(N2CCN(C(=O)c3ccc(F)c(F)c3)CC2)cc1)c1cccc(F)c1	none
Cc1nn(CC2CC2)c(=O)n1-c1ccc(F)cc1	KCNQ1 act 10
Cc1ccc(/C=N/N2CCN(Cc3ccccc3)CC2)o1	none
CCn1c(SCC(=O)Nc2ccc3c(c2)OCO3)nc2c(c1=O)SC(C)C2 (centres undefined)	none
Cc1ccc(Cl)cc1-n1c(SCC(=O)NCCC2=CCCCC2)nc2n[nH]c(C)c2c1=N	KCNK9 inh -7.23
COc1ccccc1/C=C(/C(=O)OCC(=O)NCc1ccccc1)c1ccccc1	KCNK9 inh -8, KCNQ1 inh 7
CCNc1nc(NC(C)C)nc(N(C#N)CCOc2ccc(Cl)cc2Cl)n1	KCNK9 inh -7.5, KCNK3 block -11
CCOc1cc(CNn2cnnc2)cc(Br)c1OCC(=O)NC1CCCCC1	none
Cn1ccnc1SCC(=O)Nc1ccc(Oc2ccccc2)cc1	PHOSPHO1 block 84
Fc1ccccc1-c1nc(NC2CCCC2)c2ccccc2n1	KCNQ1 inh 6
COc1ccc(Nc2ncnc3sc(C)cc23)c(OC)c1	none
Cc1csc(SC(C)C(=O)NCC(=O)Nc2ccc(F)c(F)c2F)n1 (centres undefined)	none
O=[N+]([O-])c1ccc(N=Nc2c(Cl)cc(O)cc2Cl)cc1	KCNQ1 inh 8
CC1c2[nH]c3ccccc3c2C[C@H]2C(=O)N(CCCO)CC(=O)N12 (some centres undefined)	none
CC(=O)Nc1ccccc1C(=O)C(=O)Nc1ccc(Cl)cc1	hERG rescue 8.2
O=C1c2ccccc2C(Nc2ccc3c(c2)OCCO3)N1c1ccc(Cl)cn1 (centres undefined)	none
Oc1ccccc1-c1nc(NC2CCCC2)c2ccccc2n1	none
Cc1ccccc1NC(=O)CCNS(=O)(=O)c1ccc2c(c1)CCC(=O)N2	PHOSPHO1 block 61.6
